# Experimental data taken from the RNAGym collection of RNA variant scans (doi:10.1126/science.aae0568).
# Fewer inactive variants are shown than the library holds.
# B1: tRNA (parent)
# chain: GUUCCGUUGGCGUAAUGGUAACGCGUCUCCCUCCUAAGGAGAAGACUGCGGGUUCGAGUCCCGUACGGAACG
# Variants of: B1
# Experiment: yeast fitness relative to wild type (ratio to wild type); higher = fitter; tRNA-Arg(CCU), competitive growth, 37 C, YPD
# Outline: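 For this measurement, the tRNA-Arg(CCU) gene was varied by chemical synthesis at a 3% per-site mutation rate across 69 sites, and each variant was placed at the native genomic locus in Saccharomyces cerevisiae. The pooled strains went through a 24-hour competition in YPD at 37°C in six parallel replicates, with amplicons from start and end populations read by 100-nucleotide paired-end sequencing. Darwinian fitness relative to wild type followed from the change in each genotype's frequency. Genotypes needed ≥ 100 starting reads, and estimates < 0.5 were set to 0.5.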
row,Variant,yeast fitness
1,GUUCCGUUGGCGUUAUGGUAACGCGUCUCCCUCCUAAGGAGAAGACUGCGGGUUCGAGUCCCGUACGAAACG [A14U G68A],0.721
2,GUUCCGUGGGCGUAAUGGUAACGCGUCUCCCUCCUAAGGAGAAGACUGCGGGUUCGAGUCCCGUCCGGAACG [U8G A65C],0.733
3,GUUCCGUUGGCGUUAUGAUAACGCGUCUCCCUCCAAAGGAGAAGACUGCGGGUUCGCGUCCUGUACGGAACG [A14U G18A U35A A57C C62U],≤ 0.5
4,GAUCCGUUGGCGUAAUGGUAACGCGUCUCCCUCCUAAGGAGAAGACUGCGGGUUCGAGUUCCGUUCGGAUCG [U2A C60U A65U A70U],≤ 0.5
5,GUUCCGUUGGCGUAAUGGUAAGGCGUCUCCCUCCUAAGGAGUAGACUGCGGGUUCGAGUCCCGUACGGAACG [C22G A42U],0.699
6,GUGCCGUUGGCGUAAUGGUAACGCGUCUCCCUCCUAAGGAAAAGACUGCGGGUUCGAGUCCCGUACGGAACG [U3G G41A],0.748
7,GUACCGUUCGCGUAAUGGUGACGCGUCUACCUCCUAAGGAGAAGACUGCGGGUUCGAGUCCCGUACUGAACG [U3A G9C A20G C29A G67U],0.633
8,GUUCCGUUGGCGUAAUGGUACCGCGUCUCCCUCCUAAGGAGAAGACUGCGGGUUCGAGUCCCGUAUGGAACG [A21C C66U],0.757
9,GUUCCGUUGGCGUCAUGGUAACGCGUUUCCCUCCUAAGGAGAAGACCGCGGGUUCGAGUGCCGUACGGAACG [A14C C27U U47C C60G],0.641
10,GUUCCGUUGGCGUAAUGGUAACGUGUCUCCCUCCUAAGGAGAAGACUGCGGAUUCGAGUCCCGUACGGAACG [C24U G52A],0.871
11,GUUCGGUUGGCGUAAUGGUAACGCGUCUCCCUCCCAAGGAGAAGACUGCCGGUUCAAGUCCCGUACGGAUCG [C5G U35C G50C G56A A70U],≤ 0.5
12,GUUCCGUUGACCUAAUGGUAUCGCGUCUCCCUCCUAAGGAGUAGACUGCGGGUUCGAGUCCCGUACGGAACG [G10A G12C A21U A42U],≤ 0.5
13,GUUCCGUUGGAGUAAUGGUAACGCGUCUCCCUCCUAAGGAGAUGCCUGCGGGCUCGAGUCCCGUACGGAACG [C11A A43U A45C U53C],≤ 0.5
14,GUUCCGUUGGCGUAUUGGUAACGCGUCUCCUUCCACAGGAGAAGACUGCGGGAUCGAGUCCCGUACGCAACG [A15U C31U U35A A36C U53A G68C],≤ 0.5
15,GUUCCGUUGGCGUAAUGGUGACGCGUCUCCCUCCUAAGGAGAAGACUGCGGGUUCUAGUCCCGUGCGGAACG [A20G G56U A65G],0.587
16,GUUCCGUUGGCGUAAUGGUAACGCGUCUCCCUCCUAAGGAGAUGACUCCGGGUUCGAGUGCCGUACGGAACG [A43U G48C C60G],≤ 0.5
17,GUUCCGUUGGCGUAAUGGUCACGCGUCUCCCUCCUAAGGAGAAGACGGCGGGUUCGAGUGCCGUACGGAACG [A20C U47G C60G],≤ 0.5
18,GUUUCGUUGGCGCAAUGGUAACGUGUCUCCCUCCUAAGGAGAAGACUGUGGGUUCGAGUCCCGUACGGAACG [C4U U13C C24U C49U],≤ 0.5
19,GUUCCGUUGGCGAAAUGGUAUGGCGUCUCCAUCCUAAGGAGAAGACUGCAGGUUCGAGUCCCGUACGGAACG [U13A A21U C22G C31A G50A],≤ 0.5

row,Variant,yeast fitness
1,GUUCCGUUGGUGUAAUGGUAACGCGUCUCCCUCCUAAGGAGAAGACUACGGGUUCGAGUCCCGUCCGGAACG [C11U G48A A65C],0.663
2,GUUCCGUUGGCGUAAUGGUAACGCGCCCCCCUCGUAAGGAGAAGACUGCGGGUUCGAGACCCGUUCGGAACG [U26C U28C C34G U59A A65U],≤ 0.5
3,GUUCCGUUGGUGUAAUGGUUACGCGUCUCCCUCCUAAAGAGAAGACUGCGAGUACGAGUCCCGUACGGAACG [C11U A20U G38A G51A U54A],0.527
4,GUUCGGUUAGCGUAAUGGUGACGCGUCUCCCUCCUAAGGAGAAGACUGCGGGUUCGAGUCCCGUACGGAACG [C5G G9A A20G],0.553
5,GUUCCGUUGGCGUAAUGGUAACGCGUCUCCCUCCUAAGGAGGAGACUGCGGGUUCCAGUCCCGUACGGAACG [A42G G56C],0.595
6,GUUCCGUUGGCGUAAUGGUAACGCGUCUCCCUCCUUAGGAGAAGAUUGCGAGUUCGAGUCCCGCACGGAACG [A36U C46U G51A U64C],0.597
7,GUUCCGUUGGCGUAAUGGUACCGCCGCUCCCUCCUAAGGAGAAGACUGCGGGUUCGAGACCCGUACGGAACG [A21C G25C U26G U59A],≤ 0.5
8,GUGCCGUUGGCGAAAAGGUAACGCGUCUCCCUCCUAAGGAGAAGACUGCGGGUUCGAGUCCUGAACGGAACG [U3G U13A U16A C62U U64A],≤ 0.5
9,GUUCCCUUGGCGUAAUGGUUACGCGUCUCCCUCCUCAGGGGAUGACUGCGGGUUCGCGUCCCGUACGGAACG [G6C A20U A36C A40G A43U A57C],≤ 0.5
10,GUUCCGUUGGCGUAAUGGUAAGGCAUCUCCCUCCUAAGGAGAAGACUGCUGGUUCGAGUCCCGUACGGAACG [C22G G25A G50U],0.593
11,GUUCCGUUAGCGUAAUGGUAACGCGUCUCCCUCUUAAGGAGAACCCUGCGGGUUCGAGUCCCGUAAGGAACG [G9A C34U G44C A45C C66A],0.578
12,GUUCCGUUGGCGUUAUGGUAACGCGUGUCCCUCCUGAGGAGAAGAAUGCGGGUUCGAGACCCGUACGGAACG [A14U C27G A36G C46A U59A],0.52
13,GUUCCGUUGGCGUAAUGGUAACGCGUCUCCCUCCUAAGCAGAAGACUGCGGGUUCGAGUCCAGAACGGAACG [G39C C62A U64A],≤ 0.5
14,GUUCCGUUGGCGUAAUGGUAACGUGUCUCCCUCCUAAGGCGAAGACUGCGGGUUCGAGUCCCGUACGGAACG [C24U A40C],0.806
15,GUUCCGUUGACGUAAUGGUAAAGCGUCUCCCUCCUAAGGAGAGGACUGCGGGUUAGAGUCCCGUACGGAACG [G10A C22A A43G C55A],≤ 0.5
16,GUUCCGUUGGCGUAAUGGUAACGCGUCUCCCUCCUAAGGAGAGGACUGCCGGUUCGAGCCCCGUACGGAACG [A43G G50C U59C],≤ 0.5
17,GUUCAGUUGGCGUAAUGGUACCGCGUAUCCCUCCUAAGGAGAAGACUGCGGGUUCGAGUCCCGUACGGAACG [C5A A21C C27A],0.568
18,GUUCCGUUGGCGUAAUGGUAACGCGUCACCCUCCUAAGGAGAAGACUGCGGGUUCGAGCCCCGUACGGAACG [U28A U59C],0.647
